This passage reports MIC and ED50 results from ChEMBL document CHEMBL1124774, “Synthesis and biological activity of some derivatives of rifamycin P” (1990).

As usually defined, the ED50 is the dose at which the effect has come halfway, by size or by number of responders. High values mean weaker potency, low ones greater potency.

Molecules are shown by their SMILES. Converted amounts (≈) assume the structure as drawn.

What all share (assay type): functional
One assay has as its system Streptococcus pyogenes. Description: In vitro antibacterial activity of compound against Streptococcus pyogenes C 203 SKF 13400. In short, it runs like this: (§1)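 Streptococcal MICs were run by twofold microdilution in Todd-Hewitt broth over 128-0.0001 µg/mL. Inoculum was 10^4 cfu/mL, with incubation at 37 °C for 18-24 h.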
Assay [1] concerns Staphylococcus epidermidis. Kind of assay: In vitro antibacterial activity of compound against Staphylococcus epidermidis ATCC 12228. Summed up:
(§2)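 Twofold microdilution MIC in Iso-Sensitest broth over 128-0.0001 µg/mL. Inoculum was 10^4 cfu/mL, with incubation at 37 °C for 18-24 h.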

The test system of the next assay is Klebsiella pneumoniae. Kind of assay: In vitro antibacterial activity of compound against Klebsiella pneumoniae ISM.
The test system of assay [2] is Staphylococcus aureus. Description: Activity in the murine model (OS route) of Staphylococcus aureus tour septicemia. Summed up:
(§3)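 Male and female CD1 mice (18-22 g) were infected ip with S. aureus Tour. The challenge was set so untreated mice died within 48 h. Groups were five mice, dosed once daily for 3 days starting immediately after infection. ED50 was calculated on day 10 from the percentage surviving at each dose.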

For assay [3], the system named is Mycobacterium tuberculosis. Kind of assay: In vitro antibacterial activity of compound against Mycobacterium tuberculosis H37Rv ATCC 9660.
The next assay concerns Haemophilus influenzae. Kind of assay: In vitro antibacterial activity of compound against Haemophilus influenzae ATCC 19418.
Another assay relates to Escherichia coli. Kind of assay: In vitro antibacterial activity of compound against Escherichia coli SKF 12140.
The next assay deals with Enterococcus faecalis. Description: In vitro antibacterial activity of compound against Streptococcus faecalis ATCC 7080. In short, it runs like this: as §2
Assay [4] relates to Staphylococcus aureus. Description: In vitro antibacterial activity of compound against Staphylococcus aureus Tour L 165. Summed up:
as §2

Another assay relates to Neisseria gonorrhoeae. Kind of assay: In vitro antibacterial activity of compound against Neisseria gonorrhoeae ISM 68/126.
The next assay relates to Proteus vulgaris. Kind of assay: In vitro antibacterial activity of compound against Proteus vulgaris X19H ATCC 881.
For the next assay, the system named is Streptococcus pneumoniae. Description: In vitro antibacterial activity of compound against Streptococcus pneumoniae UC 41. Summed up:
as §1

Another assay relates to Pseudomonas aeruginosa. Description: In vitro antibacterial activity of compound against Pseudomonas aeruginosa ATCC 10145. Summed up: as §2
Assay [5] relates to Staphylococcus aureus. Description: Activity in the murine model (subcutaneous route) of Staphylococcus aureus tour septicemia. Conditions: sc. In short, it runs like this:
as §3

As to `COC1/C=C/OC2(C)Oc3c(C)c(O)c4c(O)c(c5sc(N6CCN(CCO)CC6)nc5c4c3C2=O)NC(=O)/C(C)=C\C=C\C(C)C(O)C(C)C(O)C(C)C(OC(C)=O)C1C` (stereo unspecified), the MIC in the assay with Streptococcus pyogenes was 0.016 µg/mL (≈ 0.0185 µM); in assay [1], 0.125 µg/mL (≈ 0.144 µM); in the assay on Klebsiella pneumoniae, 32 µg/mL (≈ 36.9 µM); in assay [3] it was 1 µg/mL (≈ 1.15 µM); against Haemophilus influenzae, 0.125 µg/mL (≈ 0.144 µM); against Escherichia coli it was 8 µg/mL (≈ 9.23 µM). In addition, the MIC in the assay on Enterococcus faecalis stood at 4 µg/mL (≈ 4.61 µM); in the assay with Staphylococcus aureus [4], 0.016 µg/mL (≈ 0.0185 µM); in the assay on Neisseria gonorrhoeae it was 0.125 µg/mL (≈ 0.144 µM); against Proteus vulgaris, 16 µg/mL (≈ 18.5 µM); against Streptococcus pneumoniae it was 0.008 µg/mL (≈ 0.00923 µM); with Pseudomonas aeruginosa, 16 µg/mL (≈ 18.5 µM). Also, in the assay on Staphylococcus aureus [2], the ED50 is > 20 mg/kg.
`COC1/C=C/OC2(C)Oc3c(C)c(O)c4c(O)c(c5sc(N6CCN(C)CC6)nc5c4c3C2=O)NC(=O)/C(C)=C\C=C\C(C)C(O)C(C)C(O)C(C)C(O)C1C` (stereo unspecified): the MIC against Streptococcus pyogenes is 0.063 µg/mL (≈ 0.0792 µM); in assay [1], 0.125 µg/mL (≈ 0.157 µM); against Klebsiella pneumoniae, 16 µg/mL (≈ 20.1 µM); in assay [3] it was 1 µg/mL (≈ 1.26 µM); against Haemophilus influenzae, 0.125 µg/mL (≈ 0.157 µM); with Escherichia coli, 8 µg/mL (≈ 10.1 µM). Besides, the MIC with Enterococcus faecalis is 1 µg/mL (≈ 1.26 µM); with Staphylococcus aureus [4] it was 0.008 µg/mL (≈ 0.0101 µM); in the assay on Neisseria gonorrhoeae, 1 µg/mL (≈ 1.26 µM); against Proteus vulgaris, 8 µg/mL (≈ 10.1 µM); in the assay with Streptococcus pneumoniae, 0.063 µg/mL (≈ 0.0792 µM); with Pseudomonas aeruginosa, 16 µg/mL (≈ 20.1 µM). Also, it took a dose of 10 mg/kg to reach the 50% effect level in the assay on Staphylococcus aureus [5] (ED50).
